Experimental data reported in paper PMC3994405 (Clinical cancer research : an official journal of the …, 2014).
Where two headings read alike, the source gives them in different places.

Test system: peptide-MHC reactive CD8 T cells in PBLs from healthy donors
Type: cell-based, human
Conditions: PBLs after enrichment and 2-3 weeks culture
Procedure, shortened: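 PBLs washed in PBS with 2% FBS and stained with 0.1ug of each PE-coupled peptide-MHC multimer, 1h at 4°C. Anti-PE microbeads were added for 15 min, then magnetic column capture. Enriched cells were expanded 2–3 weeks in X-vivo with 5% human serum, 100 U/ml IL-2, 15 ng/ml IL-15, autologous negative-fraction feeders and anti-CD3/CD28 beads. Cells were then analysed by two-colour combinatorial multimer staining on lymphocyte/single/live/CD8 gates.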

Sequence	Healthy Donors: number of times a response was detected/number of investigated HLA matched individuals (HLA-A3 restriction)	Healthy Donors: number of times a response was detected/number of investigated HLA matched individuals (HLA-A11 restriction)	other results
KMALHGLPR	1/14		
LPRYFNVTL			Healthy Donors: number of times a response was detected/number of investigated HLA matched individuals (HLA-B7 restriction): 1/13
NLPAYSVARV			Healthy Donors: number of times a response was detected/number of investigated HLA matched individuals (HLA-A2 restriction): 1/16
SLFSNLMPK		2/7A11	
TVLGRKMTPK	1/14		
VTLRKRWVK		1/7	
